Results on two compounds are retold here after ChEMBL document CHEMBL1821604, “Anticancer activity and cDNA microarray studies of a (RS)-1,2,3,5-tetrahydro-4,1-benzoxazepine-3-yl]-6-chloro-9H-purine, and an acyclic (RS)-O,N-acetalic 6-chloro-7H-purine” (Eur J Med Chem, 2011).

Assay [1] has as its system MCF7. In words: Cytotoxicity against human MCF7 cells after 6 days by SRB colorimetric assay. It counts as functional, cell-based. The conditions noted are these: MCF7, 144 h. On the technique in general: The SRB assay estimates cell density from bound dye.
For assay [2], the system named is MCF7. Put plainly: Down regulation of ADAMTS3 gene expression in human MCF7 cells at IC50 after 48 hrs by cDNA microarray technique relative to control. The class given is functional. Summed up: (§1)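 8 × 10⁶ cells exposed 48 h to compound at its IC50 concentration; total RNA isolated with trizol/chloroform and RNeasy columns including on-column DNase step; RNA quantified by OD 260/280; DMSO-treated cultures as control.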

Assay [3] concerns HT-29. Put plainly: Down regulation of POU6F1 gene expression in human HT-29 cells at IC50 after 48 hrs by cDNA microarray technique relative to control. The class given is functional.
Assay [4] deals with HT-29. Put plainly: Down regulation of HAPLN3 gene expression in human HT-29 cells at IC50 after 48 hrs by cDNA microarray technique relative to control. The class given is functional. Summed up: (§2)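 Cells (8 × 10⁶) were cultured in DMEM with 10% heat-inactivated FBS at 37 °C under 5% CO₂. They were exposed for 48 h to compound at its IC₅₀, with DMSO-treated parallel cultures as controls (final DMSO ≤0.1% v/v). Total RNA was isolated by trizol/chloroform phase separation, RNeasy column cleanup and on-column DNase, then quantified by OD260/OD280. Expression was profiled by cDNA microarray relative to control.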

For assay [5], the system named is MCF7. Put plainly: Upregulation of FLJ10945 gene expression in human MCF7 cells at IC50 after 48 hrs by cDNA microarray technique relative to control. It counts as functional.
The subject of assay [6] is HT-29. Put plainly: Upregulation of PDGFA gene expression in human HT-29 cells at IC50 after 48 hrs by cDNA microarray technique relative to control. It counts as functional.
Assay [7] concerns HT-29. Put plainly: Upregulation of GALNT10 gene expression in human HT-29 cells at IC50 after 48 hrs by cDNA microarray technique relative to control. It counts as functional.
The subject of assay [8] is HT-29. In words: Down regulation of ADAMTS3 gene expression in human HT-29 cells at IC50 after 48 hrs by cDNA microarray technique relative to control. It counts as functional. Summed up:
as §1

The subject of assay [9] is HT-29. Put plainly: Down regulation of SLC28A2 gene expression in human HT-29 cells at IC50 after 48 hrs by cDNA microarray technique relative to control. The class given is functional.
Assay [10] relates to HT-29. In words: Upregulation of PDE4B gene expression in human HT-29 cells at IC50 after 48 hrs by cDNA microarray technique relative to control. The class given is functional.
Assay [11] deals with MCF7. Put plainly: Down regulation of ZNF336 gene expression in human MCF7 cells at IC50 after 48 hrs by cDNA microarray technique relative to control. It counts as functional.
Assay [12] concerns MCF7. In words: Down regulation of IL1F9 gene expression in human MCF7 cells at IC50 after 48 hrs by cDNA microarray technique relative to control. The class given is functional. The essentials: as §2
Assay [13] has as its system MCF7. In words: Down regulation of PCDH20 gene expression in human MCF7 cells at IC50 after 48 hrs by cDNA microarray technique relative to control. The class given is functional.
The test system of assay [14] is MCF7. Put plainly: Down regulation of ZNF189 gene expression in human MCF7 cells at IC50 after 48 hrs by cDNA microarray technique relative to control. It counts as functional.
Assay [15] relates to MCF7. Put plainly: Upregulation of KIAA1277 gene expression in human MCF7 cells at IC50 after 48 hrs by cDNA microarray technique relative to control. It counts as functional.
Assay [16] concerns HT-29. Put plainly: Down regulation of FLJ32871 gene expression in human HT-29 cells at IC50 after 48 hrs by cDNA microarray technique relative to control. It counts as functional. The essentials:
as §2

Assay [17] concerns MCF7. In words: Down regulation of RAC2 gene expression in human MCF7 cells at IC50 after 48 hrs by cDNA microarray technique relative to control. It counts as functional.
The subject of assay [18] is HT-29. In words: Upregulation of IMP-1 gene expression in human HT-29 cells at IC50 after 48 hrs by cDNA microarray technique relative to control. The class given is functional.
Assay [19] deals with MCF7. Put plainly: Upregulation of FGD3 gene expression in human MCF7 cells at IC50 after 48 hrs by cDNA microarray technique relative to control. The class given is functional.
Assay [20] deals with MCF7. In words: Upregulation of ADPN gene expression in human MCF7 cells at IC50 after 48 hrs by cDNA microarray technique relative to control. It counts as functional.
The test system of assay [21] is MCF7. Put plainly: Down regulation of ATP1B4 gene expression in human MCF7 cells at IC50 after 48 hrs by cDNA microarray technique relative to control. It counts as functional. Summed up: as §1
Assay [22] has as its system MCF7. Put plainly: Down regulation of ENST00000295859 gene expression in human MCF7 cells at IC50 after 48 hrs by cDNA microarray technique relative to control. It counts as functional. Summed up: as §2
The test system of assay [23] is MCF7. Put plainly: Down regulation of MGC42090 gene expression in human MCF7 cells at IC50 after 48 hrs by cDNA microarray technique relative to control. The class given is functional.
In assay [24] the test system is MCF7. In words: Down regulation of P53AIP1 gene expression in human MCF7 cells at IC50 after 48 hrs by cDNA microarray technique relative to control. The class given is functional.
In assay [25] the test system is HT-29. In words: Down regulation of HNRPAB gene expression in human HT-29 cells at IC50 after 48 hrs by cDNA microarray technique relative to control. The class given is functional. The essentials: as §2
Assay [26] has as its system MCF7. In words: Down regulation of TMPRSS6 gene expression in human MCF7 cells at IC50 after 48 hrs by cDNA microarray technique relative to control. The class given is functional.
Assay [27] concerns HT-29. In words: Down regulation of PCSK9 gene expression in human HT-29 cells at IC50 after 48 hrs by cDNA microarray technique relative to control. It counts as functional.
Assay [28] relates to HT-29. Put plainly: Down regulation of GBGT1 gene expression in human HT-29 cells at IC50 after 48 hrs by cDNA microarray technique relative to control. It counts as functional. Summed up:
as §2

For assay [29], the system named is HT-29. Put plainly: Down regulation of DKFZp451J0118 gene expression in human HT-29 cells at IC50 after 48 hrs by cDNA microarray technique relative to control. It counts as functional. Summed up:
as §1

The subject of assay [30] is HT-29. In words: Down regulation of EML2 gene expression in human HT-29 cells at IC50 after 48 hrs by cDNA microarray technique relative to control. The class given is functional. Summed up: as §2
Assay [31] concerns MCF7. Put plainly: Upregulation of ERN1 gene expression in human MCF7 cells at IC50 after 48 hrs by cDNA microarray technique relative to control. The class given is functional.
The test system of assay [32] is HT-29. In words: Down regulation of MDGA1 gene expression in human HT-29 cells at IC50 after 48 hrs by cDNA microarray technique relative to control. It counts as functional.
The subject of assay [33] is HT-29. Put plainly: Down regulation of ANP32C gene expression in human HT-29 cells at IC50 after 48 hrs by cDNA microarray technique relative to control. The class given is functional. Summed up:
as §1

Assay [34] concerns MCF7. Put plainly: Upregulation of GABARAPL1 gene expression in human MCF7 cells at IC50 after 48 hrs by cDNA microarray technique relative to control. It counts as functional.
Assay [35] deals with MCF7. In words: Upregulation of OXSR1 gene expression in human MCF7 cells at IC50 after 48 hrs by cDNA microarray technique relative to control. The class given is functional.
The test system of assay [36] is HT-29. In words: Down regulation of CKLFSF5 gene expression in human HT-29 cells at IC50 after 48 hrs by cDNA microarray technique relative to control. The class given is functional. Summed up: as §1
Assay [37] concerns HT-29. Put plainly: Down regulation of ZFYVE9 gene expression in human HT-29 cells at IC50 after 48 hrs by cDNA microarray technique relative to control. It counts as functional.
Assay [38] relates to HT-29. In words: Down regulation of PYCRL gene expression in human HT-29 cells at IC50 after 48 hrs by cDNA microarray technique relative to control. It counts as functional.

One may read the IC50 as the concentration that gives 50% inhibition. Low readings indicate inhibition by little substance, high ones a need for much substance.

In the assay on MCF7 [1], `COC(CN(c1ccccc1CO)S(=O)(=O)c1ccccc1[N+](=O)[O-])n1cnc2ncnc(Cl)c21` (racemic) yielded an IC50 of 3.25 µM. Besides, the “fold change (FC)” value is recorded as -2.06 in the assay on MCF7 [2]; -3.13 in the assay with HT-29 [3]; -2.64 with HT-29 [4]; 2.07 in the assay with MCF7 [5]; 2.15 in the assay on HT-29 [6]; 3.5 in the assay on HT-29 [7]. Further, the “fold change (FC)” value in the assay with HT-29 [8] was -2.43; with HT-29 [9], -3.32; with HT-29 [10], 3.84; in the assay on MCF7 [11] it was -2.45; with MCF7 [12] it was -2.17; in the assay with MCF7 [13], -2.01. The “fold change (FC)” value in the assay with MCF7 [14] is -2.17; in the assay on MCF7 [15], 2.21; with HT-29 [16], -2.51; in the assay on MCF7 [17], -2.29; in the assay on HT-29 [18] it was 2.88; in the assay on MCF7 [19], 2.16. The “fold change (FC)” value in the assay on MCF7 [20] was 2.37; in the assay on MCF7 [21], -2.07; in the assay on MCF7 [22], -2.27; in the assay with MCF7 [23], -2.03; in the assay on MCF7 [24] it was -2.4.

For `O=C(OCC1c2ccccc2-c2ccccc21)N1CC(n2cnc3c(Cl)ncnc32)OCc2ccccc21` (racemic), the “fold change (FC)” value in the assay with HT-29 [25] is -2.45; in the assay with MCF7 [26] it was -2.03; with HT-29 [27], -2.32; with HT-29 [28], -2.07; with HT-29 [29] it was -2.03; in the assay on HT-29 [30], -2.82. Moreover, the “fold change (FC)” value in the assay with MCF7 [31] is on record as 2.81; in the assay with HT-29 [32] it was -3.92; in the assay with HT-29 [33], -2.81; with MCF7 [34], 2.07; in the assay with MCF7 [35] it was 2.21; in the assay with HT-29 [36], -2.19. The “fold change (FC)” value with HT-29 [37] is -2.52; with HT-29 [38], -2.36.
